In ChEMBL document CHEMBL3244405, “Imidazo[4,5-f]quinolines. 4. Synthesis and anthelmintic activity of a series of imidazo[4,5-f]quinolin-9-ols” (J Med Chem, 1978) one finds Activity data, which are given here for eight molecules.

The structures appear in SMILES notation. Active and inactive are the calls of the source. The rule behind the calls is not given here.

Series [1] relates to Rodentolepis nana. Put plainly: Anthelmintic activity against Hymenolepis nana infected in mouse assessed as reduction in worm burden at 25 mg/kg bid for 5 days relative to control. The class given is functional. The procedure, abridged: (§1)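 Mice carried the tapeworm *H. nana* and were dosed at 300, 100, 50, 25, 10, 5 or 2.5 mg/kg. Activity was read as percent reduction in worm burden, and significance was tested by Mann-Whitney U test. The rest of the procedure follows an earlier publication.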

For series [2], the system named is Rodentolepis nana. As to the kind of experiment: Anthelmintic activity against Hymenolepis nana infected in mouse assessed as reduction in worm burden at 100 mg/kg bid for 5 days relative to control. The class given is functional. More on the design: scale not given: the % may be the effect or the level left. The procedure, abridged: as §1
The test system of series [3] is Rodentolepis nana. As to the kind of experiment: Anthelmintic activity against Hymenolepis nana infected in mouse assessed as reduction in worm burden at 300 mg/kg bid for 5 days relative to control. More on the design: scale not given: the % may be the effect or the level left. Format: functional. The method in brief: as §1
For series [4], the system named is Rodentolepis nana. As to the kind of experiment: Anthelmintic activity against Hymenolepis nana infected in mouse assessed as reduction in worm burden at 50 mg/kg bid for 5 days relative to control. The class given is functional. Set-up: scale not given: the % may be the effect or the level left. The procedure, abridged: as §1
The subject of series [5] is Rodentolepis nana. Put plainly: Anthelmintic activity against Hymenolepis nana infected in mouse assessed as reduction in worm burden at 5 mg/kg bid for 5 days relative to control. The class given is functional. Set-up: scale not given: the % may be the effect or the level left. The method in brief:
as §1

The subject of the next series is Taenia crassiceps. Put plainly: Anthelmintic activity against Taenia crassiceps infected in beagle dog assessed as complete parasite clearance at 100 mg/kg after 9 days. Format: functional, organism-based. Set-up: dose 100 mg/kg. The procedure, abridged: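 Dogs received a recently isolated *T. crassiceps* strain as 40 cysts per dog, taken from mice and given perorally in gelatin capsules to young beagles. On day 37, drug was given in gelatin capsules, three dogs per test. Dogs were sacrificed 9 days after treatment, and intestinal scolices were counted as worms recovered at necropsy.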

For series [6], the system named is Canis familiaris. Put plainly: Toxicity in beagle dog assessed as emesis at 50 to 150 mg/kg, po. Format: organism-based, Canis lupus familiaris. Set-up: dose 50-150 mg/kg, route oral. To be noted: in vivo. The procedure, abridged:
(§2)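 Beagles infected with *T. pisiformis*, aged from puppies to 2–3 years, received single oral doses of 50–150 mg/kg body weight. Readouts were worm clearance plus observation for emesis and other untoward clinical signs.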

In series [7] the test system is Rodentolepis nana. Put plainly: Anthelmintic activity against Hymenolepis nana infected in mouse assessed as reduction in worm burden at 2.5 mg/kg bid for 5 days relative to control. More on the design: scale not given: the % may be the effect or the level left. The class given is functional. The method in brief: as §1
The test system of series [8] is Syphacia obvelata. Put plainly: Anthelmintic activity against Syphacia obvelata infected in mouse assessed as complete parasite clearance at 50 mg/kg bid for 5 days. The class given is functional, organism-based. Set-up: dose 50 mg/kg.
Series [9] has as its system Rodentolepis nana. As to the kind of experiment: Anthelmintic activity against Hymenolepis nana infected in mouse assessed as reduction in worm burden at 10 mg/kg bid for 5 days relative to control. Format: functional. More on the design: scale not given: the % may be the effect or the level left. The procedure, abridged:
as §1

The test system of series [10] is Syphacia obvelata. As to the kind of experiment: Anthelmintic activity against Syphacia obvelata infected in mouse assessed as reduction in worm burden at 10 mg/kg bid for 5 days relative to control. Format: functional. More on the design: scale not given: the % may be the effect or the level left.
In series [11] the test system is Canis familiaris. As to the kind of experiment: Toxicity in beagle dog assessed as untoward clinical signs at 50 to 150 mg/kg, po. Format: organism-based, Canis lupus familiaris. More on the design: dose 50-150 mg/kg, route oral. To be noted: in vivo. The procedure, abridged:
as §2

The subject of another series is Moniezia. Put plainly: Anthelmintic activity against Moniezia species infected in sheep assessed as complete parasite clearance at 50 mg/kg for 3 days administered as drench solution. The class given is functional, organism-based. Set-up: dose 50 mg/kg. The procedure, abridged: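 Sheep were naturally infected. Drug was mixed with water and sonified to a creamy consistency, then given as a drench. Animals were sacrificed 3 days after dosing and the intestines were examined for worms.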

A further series relates to Taenia pisiformis. As to the kind of experiment: Anthelmintic activity against Taenia pisiformis infected in beagle dog assessed as complete parasite clearance at 50 to 150 mg/kg, po after 10 days. Format: functional, organism-based. The method in brief: as §2
The next series deals with Mus musculus. Put plainly: Toxicity in mouse infected with Hymenolepis nana at 300 mg/kg bid for 5 days. Set-up: dose 300 mg/kg. To be noted: in vivo, 120 h. Format: organism-based.

`Cc1cc(O)c2c(ccc3nc(-c4ccccc4Cl)[nH]c32)n1`: the result with Rodentolepis nana [1] was inactive. Further, the Activity is 100% with Rodentolepis nana [2], 100% in the series on Rodentolepis nana [3] and 75% in the series with Rodentolepis nana [4].

`Oc1c2c(nc3ccc4nc(-c5ccccc5)[nH]c4c13)CCC2`: the result in the series on Rodentolepis nana [1] was inactive. Further, the Activity is reported as 100% in the series with Rodentolepis nana [2], 100% with Rodentolepis nana [3] and 41% in the series with Rodentolepis nana [4].

`Cc1ccc(-c2nc3ccc4nc(C)cc(O)c4c3[nH]2)cc1`: the outcome with Rodentolepis nana [2] was inactive. Moreover, the Activity with Rodentolepis nana [3] came to 70%.

On to `Cc1cc(O)c2c(ccc3nc(-c4ccco4)[nH]c32)n1` [FURODAZOLE], for which the Activity with Rodentolepis nana [5] is recorded as 57%; with Rodentolepis nana [1], 100%; with Canis familiaris [6] it was “Toxic”; in the series with Rodentolepis nana [7], 35%; with Rodentolepis nana [9], 75%; in the series on Rodentolepis nana [2], 100%. In addition, the Activity is on record as 100% in the series with Rodentolepis nana [3], 68% in the series with Syphacia obvelata [10], “Toxic” in the series on Canis familiaris [11] and 100% with Rodentolepis nana [4]. In addition, the result in the series with Taenia crassiceps, in the series with Syphacia obvelata [8], in the series with Moniezia and in the series with Taenia pisiformis was Active.

With `Cc1cc(O)c2c(ccc3nc(-c4ccccc4)[nH]c32)n1`, the Activity with Rodentolepis nana [1] is on record as 77%; in the series on Rodentolepis nana [2], 93%; in the series with Rodentolepis nana [3], 100%; with Rodentolepis nana [4], 94%. Besides, the outcome in the series with Rodentolepis nana [9] was inactive.

Regarding `Oc1cc(-c2ccccc2)nc2ccc3nc(-c4ccccc4)[nH]c3c12`, the result in the series with Rodentolepis nana [1] was inactive. The figures for the Activity in the series on Rodentolepis nana [2], in the series on Rodentolepis nana [3] and with Rodentolepis nana [4] were 100%, 100% and 82%, respectively.

On to `Cc1nc2ccc3nc(-c4ccccc4)[nH]c3c2c(O)c1C`, for which the outcome in the series on Rodentolepis nana [1] was inactive. For the same molecule, the results for the Activity in the series on Rodentolepis nana [2], with Rodentolepis nana [3] and with Rodentolepis nana [4] were 100%, 100% and 94%, respectively.

Take `CCCCCCOc1ccc(C(=N)N(CCCC)CCCC)c2ccccc12` [BUNAMIDINE]: the Activity is listed as 30% with Rodentolepis nana [1], “Toxic” in the series on Mus musculus, 100% with Rodentolepis nana [2] and 59% in the series on Rodentolepis nana [4]. For the same molecule, the outcome in the series on Rodentolepis nana [9] was inactive.
